This passage reports inhibition, IC50 and Activity results from ChEMBL document CHEMBL5661979, “Pharmacological inhibition of BMK1 suppresses tumor growth through promyelocytic leukemia protein” (Cancer Cell, 2010).

Activity calls are given as the source filed them. No cut-off for these calls is given here.

As usually defined, the inhibition is the drop in the measured response relative to a control, in per cent. For orientation: IC50 means the concentration at which inhibition is half-maximal. Higher therefore signals weaker potency.

Test [1] concerns the target T1, Phosphatidylinositol 5-phosphate 4-kinase type-2 alpha (Homo sapiens) (UniProt P48426).
T1 sequence (whole entry): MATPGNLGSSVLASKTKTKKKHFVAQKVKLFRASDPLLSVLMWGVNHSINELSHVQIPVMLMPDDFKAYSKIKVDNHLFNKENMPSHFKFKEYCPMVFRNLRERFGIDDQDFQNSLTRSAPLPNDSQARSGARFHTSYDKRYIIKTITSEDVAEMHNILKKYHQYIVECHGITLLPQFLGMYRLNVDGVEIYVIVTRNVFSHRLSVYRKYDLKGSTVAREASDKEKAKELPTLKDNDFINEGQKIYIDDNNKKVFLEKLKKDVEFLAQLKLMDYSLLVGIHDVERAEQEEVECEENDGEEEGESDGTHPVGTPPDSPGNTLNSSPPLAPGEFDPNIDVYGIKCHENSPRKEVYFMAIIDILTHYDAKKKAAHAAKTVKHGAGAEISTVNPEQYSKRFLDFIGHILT
Nature of the test: Inhibition of PIP5K2A LIP site in human HeLa cells lysate at 50 uM pre incubated for 15 mins followed by ADP acyl phosphate probe addition and measured after 10 mins by LC-MS/MS analysis relative to control. In kind it is subcellular. Particulars: time 25.0 min.

The target of test [2] is Mitogen-activated protein kinase kinase kinase 8 (Homo sapiens, UniProt P41279). The experiment in a line: Inhibition of COT in human HeLa cells lysate pre incubated for 15 mins followed by ADP acyl phosphate probe addition and measured after 10 mins by LC-MS/MS analysis. In kind it is subcellular.
Chain of Mitogen-activated protein kinase kinase kinase 8 (P41279 whole entry): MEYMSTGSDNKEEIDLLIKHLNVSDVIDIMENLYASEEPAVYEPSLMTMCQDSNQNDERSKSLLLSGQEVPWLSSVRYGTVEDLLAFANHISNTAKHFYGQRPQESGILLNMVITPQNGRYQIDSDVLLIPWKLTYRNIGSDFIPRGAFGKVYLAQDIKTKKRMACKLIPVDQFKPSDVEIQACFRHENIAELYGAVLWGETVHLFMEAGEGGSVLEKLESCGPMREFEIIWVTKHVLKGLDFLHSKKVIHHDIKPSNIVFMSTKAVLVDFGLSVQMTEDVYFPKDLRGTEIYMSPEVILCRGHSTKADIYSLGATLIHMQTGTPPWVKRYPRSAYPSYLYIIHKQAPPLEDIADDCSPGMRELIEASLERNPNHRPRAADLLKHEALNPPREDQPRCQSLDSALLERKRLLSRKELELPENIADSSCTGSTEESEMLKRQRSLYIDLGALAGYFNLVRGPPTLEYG
In test [3] the target is Serine/threonine-protein kinase tousled-like 1 (Homo sapiens, UniProt Q9UKI8). The experiment in a line: Inhibition of TLK1 in human HeLa cells lysate pre incubated for 15 mins followed by ADP acyl phosphate probe addition and measured after 10 mins by LC-MS/MS analysis. In kind it is subcellular.
Chain of Serine/threonine-protein kinase tousled-like 1 (Q9UKI8 whole entry): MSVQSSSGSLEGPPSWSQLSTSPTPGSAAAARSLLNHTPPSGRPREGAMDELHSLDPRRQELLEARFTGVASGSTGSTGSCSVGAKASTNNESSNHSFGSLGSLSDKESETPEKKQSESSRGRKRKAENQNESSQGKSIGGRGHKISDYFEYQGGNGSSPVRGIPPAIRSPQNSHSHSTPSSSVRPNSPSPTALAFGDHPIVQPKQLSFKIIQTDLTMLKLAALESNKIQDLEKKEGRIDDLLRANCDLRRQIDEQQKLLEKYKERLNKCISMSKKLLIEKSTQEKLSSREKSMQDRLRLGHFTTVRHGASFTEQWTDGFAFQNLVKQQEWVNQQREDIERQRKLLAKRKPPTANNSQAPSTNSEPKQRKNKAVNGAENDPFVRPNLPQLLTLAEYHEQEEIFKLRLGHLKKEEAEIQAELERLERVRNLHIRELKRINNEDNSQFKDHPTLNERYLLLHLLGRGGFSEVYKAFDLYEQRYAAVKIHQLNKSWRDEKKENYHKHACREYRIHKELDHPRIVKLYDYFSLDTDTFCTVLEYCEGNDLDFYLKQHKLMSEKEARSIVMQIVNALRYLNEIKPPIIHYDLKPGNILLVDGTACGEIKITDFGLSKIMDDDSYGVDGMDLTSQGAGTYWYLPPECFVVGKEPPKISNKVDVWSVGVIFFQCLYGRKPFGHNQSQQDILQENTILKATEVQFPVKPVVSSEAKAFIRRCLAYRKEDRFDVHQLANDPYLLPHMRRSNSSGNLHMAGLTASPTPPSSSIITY
Test [4] has as its target Serine/threonine-protein kinase 16 (Homo sapiens, UniProt O75716). The experiment in a line: Inhibition of MPSK1 in human HeLa cells lysate at 50 uM pre incubated for 15 mins followed by ATP acyl phosphate probe addition and measured after 10 mins by LC-MS/MS analysis relative to control. In kind it is subcellular. Particulars: time 25.0 min.
Another test has as its system Lewis lung carcinoma. Nature of the test: Antitumor activity against mouse LL2 cells transfected with Ad-BMK1 allografted in C57Bl/6 mouse assessed as reduction tumor growth at 50 mg/kg, ip administered on day 7 post implantation measured after 17 days. In kind it is functional, organism-based. Particulars: time 10.0 day. The method, boiled down:
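LL/2 cells (1×10^6) were injected s.c. into C57Bl/6 mice; 6 per group. Ad-EV or Ad-BMK1(AEF) was given intratumorally on days 7, 11, 15 and 19. Drug was dosed at 50 mg/kg i.p. twice daily from day 8 to day 20; control groups received carrier solution.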

A short description of test [5]: Inhibition of SRPK1/2 in human HeLa cells lysate at 10 uM pre incubated for 15 mins followed by ADP acyl phosphate probe addition and measured after 10 mins by LC-MS/MS analysis relative to control. Particulars: 25 min, condition cancer.
Test [6] deals with Tyrosine-protein kinase Fer (Homo sapiens, UniProt P16591). Nature of the test: Inhibition of FER in human HeLa cells lysate at 50 uM pre incubated for 15 mins followed by ATP acyl phosphate probe addition and measured after 10 mins by LC-MS/MS analysis relative to control. In kind it is subcellular. The note with it: time 25.0 min.
The target of test [7] is Protein kinase C theta type (Homo sapiens, UniProt Q04759). Nature of the test: Inhibition of PKCtheta in human HeLa cells lysate at 50 uM pre incubated for 15 mins followed by ATP acyl phosphate probe addition and measured after 10 mins by LC-MS/MS analysis relative to control. In kind it is subcellular. The note with it: time 25.0 min.
For another test, the target named is Activated CDC42 kinase 1 (Homo sapiens, UniProt Q07912). The experiment in a line: Inhibition of ACK1 in human HeLa cells lysate pre incubated for 15 mins followed by ADP acyl phosphate probe addition and measured after 10 mins by LC-MS/MS analysis. In kind it is subcellular. In short, it runs like this: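 HeLa cell lysate (5 mg/mL total protein) preincubated 15 min with inhibitor at 50, 10, 2, 0.8 and 0 μM, then ATP or ADP acylphosphate probe added (5 μM final) for 10 min. Reaction stopped with urea, then targeted LC-MS/MS. Up to four fragment ions per kinase peptide-probe conjugate were used. % inhibition was taken versus untreated lysate. Run in duplicate.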

The target in test [8] is Peripheral plasma membrane protein CASK (Homo sapiens) (UniProt O14936). Nature of the test: Inhibition of CASK in human HeLa cells lysate at 2 uM pre incubated for 15 mins followed by ADP acyl phosphate probe addition and measured after 10 mins by LC-MS/MS analysis relative to control. The note with it: time 25.0 min. In kind it is subcellular. In short, it runs like this: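 KiNativ profiling in HeLa lysate (5 mg/mL total protein). Lysate incubated 15 min with inhibitor at 50, 10, 2, 0.8 or 0 μM. ATP or ADP acylphosphate probe then added (5 μM final) and reacted 10 min. Reaction stopped with urea and analysed by targeted MS, using up to four fragment ions per kinase peptide-probe conjugate. % inhibition taken against untreated lysate. Run in duplicate.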

Test [9] addresses Serine/threonine-protein kinase 24 (Homo sapiens, UniProt Q9Y6E0). Nature of the test: Inhibition of MST3 in human HeLa cells lysate at 2 uM pre incubated for 15 mins followed by ATP acyl phosphate probe addition and measured after 10 mins by LC-MS/MS analysis relative to control. In kind it is subcellular. The note with it: time 25.0 min.
The target of test [10] is Glycogen synthase kinase-3 beta (Homo sapiens, UniProt P49841). The experiment in a line: Inhibition of GSK3B isoform 2 in human HeLa cells lysate pre incubated for 15 mins followed by ADP acyl phosphate probe addition and measured after 10 mins by LC-MS/MS analysis. In kind it is subcellular.
Chain of Glycogen synthase kinase-3 beta (P49841 whole entry, canonical isoform): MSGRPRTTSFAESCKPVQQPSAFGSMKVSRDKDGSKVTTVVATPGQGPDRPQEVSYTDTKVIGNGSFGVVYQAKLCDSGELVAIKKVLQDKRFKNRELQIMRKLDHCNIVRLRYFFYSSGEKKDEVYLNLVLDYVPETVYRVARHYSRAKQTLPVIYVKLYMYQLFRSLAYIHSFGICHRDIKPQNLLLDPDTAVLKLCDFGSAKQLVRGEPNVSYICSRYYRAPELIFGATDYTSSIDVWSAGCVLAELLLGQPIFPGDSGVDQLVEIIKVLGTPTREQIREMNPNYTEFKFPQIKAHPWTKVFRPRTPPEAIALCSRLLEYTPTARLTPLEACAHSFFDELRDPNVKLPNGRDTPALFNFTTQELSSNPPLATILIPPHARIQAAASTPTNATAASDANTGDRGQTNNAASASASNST
Test [11] deals with Serine/threonine-protein kinase WNK1 (Homo sapiens, UniProt Q9H4A3). Nature of the test: Inhibition of Wnk1 in human HeLa cells lysate at 50 uM pre incubated for 15 mins followed by ATP acyl phosphate probe addition and measured after 10 mins by LC-MS/MS analysis relative to control. Particulars: time 25.0 min. In kind it is subcellular.
Chain of Serine/threonine-protein kinase WNK1 (Q9H4A3 whole entry, looked up): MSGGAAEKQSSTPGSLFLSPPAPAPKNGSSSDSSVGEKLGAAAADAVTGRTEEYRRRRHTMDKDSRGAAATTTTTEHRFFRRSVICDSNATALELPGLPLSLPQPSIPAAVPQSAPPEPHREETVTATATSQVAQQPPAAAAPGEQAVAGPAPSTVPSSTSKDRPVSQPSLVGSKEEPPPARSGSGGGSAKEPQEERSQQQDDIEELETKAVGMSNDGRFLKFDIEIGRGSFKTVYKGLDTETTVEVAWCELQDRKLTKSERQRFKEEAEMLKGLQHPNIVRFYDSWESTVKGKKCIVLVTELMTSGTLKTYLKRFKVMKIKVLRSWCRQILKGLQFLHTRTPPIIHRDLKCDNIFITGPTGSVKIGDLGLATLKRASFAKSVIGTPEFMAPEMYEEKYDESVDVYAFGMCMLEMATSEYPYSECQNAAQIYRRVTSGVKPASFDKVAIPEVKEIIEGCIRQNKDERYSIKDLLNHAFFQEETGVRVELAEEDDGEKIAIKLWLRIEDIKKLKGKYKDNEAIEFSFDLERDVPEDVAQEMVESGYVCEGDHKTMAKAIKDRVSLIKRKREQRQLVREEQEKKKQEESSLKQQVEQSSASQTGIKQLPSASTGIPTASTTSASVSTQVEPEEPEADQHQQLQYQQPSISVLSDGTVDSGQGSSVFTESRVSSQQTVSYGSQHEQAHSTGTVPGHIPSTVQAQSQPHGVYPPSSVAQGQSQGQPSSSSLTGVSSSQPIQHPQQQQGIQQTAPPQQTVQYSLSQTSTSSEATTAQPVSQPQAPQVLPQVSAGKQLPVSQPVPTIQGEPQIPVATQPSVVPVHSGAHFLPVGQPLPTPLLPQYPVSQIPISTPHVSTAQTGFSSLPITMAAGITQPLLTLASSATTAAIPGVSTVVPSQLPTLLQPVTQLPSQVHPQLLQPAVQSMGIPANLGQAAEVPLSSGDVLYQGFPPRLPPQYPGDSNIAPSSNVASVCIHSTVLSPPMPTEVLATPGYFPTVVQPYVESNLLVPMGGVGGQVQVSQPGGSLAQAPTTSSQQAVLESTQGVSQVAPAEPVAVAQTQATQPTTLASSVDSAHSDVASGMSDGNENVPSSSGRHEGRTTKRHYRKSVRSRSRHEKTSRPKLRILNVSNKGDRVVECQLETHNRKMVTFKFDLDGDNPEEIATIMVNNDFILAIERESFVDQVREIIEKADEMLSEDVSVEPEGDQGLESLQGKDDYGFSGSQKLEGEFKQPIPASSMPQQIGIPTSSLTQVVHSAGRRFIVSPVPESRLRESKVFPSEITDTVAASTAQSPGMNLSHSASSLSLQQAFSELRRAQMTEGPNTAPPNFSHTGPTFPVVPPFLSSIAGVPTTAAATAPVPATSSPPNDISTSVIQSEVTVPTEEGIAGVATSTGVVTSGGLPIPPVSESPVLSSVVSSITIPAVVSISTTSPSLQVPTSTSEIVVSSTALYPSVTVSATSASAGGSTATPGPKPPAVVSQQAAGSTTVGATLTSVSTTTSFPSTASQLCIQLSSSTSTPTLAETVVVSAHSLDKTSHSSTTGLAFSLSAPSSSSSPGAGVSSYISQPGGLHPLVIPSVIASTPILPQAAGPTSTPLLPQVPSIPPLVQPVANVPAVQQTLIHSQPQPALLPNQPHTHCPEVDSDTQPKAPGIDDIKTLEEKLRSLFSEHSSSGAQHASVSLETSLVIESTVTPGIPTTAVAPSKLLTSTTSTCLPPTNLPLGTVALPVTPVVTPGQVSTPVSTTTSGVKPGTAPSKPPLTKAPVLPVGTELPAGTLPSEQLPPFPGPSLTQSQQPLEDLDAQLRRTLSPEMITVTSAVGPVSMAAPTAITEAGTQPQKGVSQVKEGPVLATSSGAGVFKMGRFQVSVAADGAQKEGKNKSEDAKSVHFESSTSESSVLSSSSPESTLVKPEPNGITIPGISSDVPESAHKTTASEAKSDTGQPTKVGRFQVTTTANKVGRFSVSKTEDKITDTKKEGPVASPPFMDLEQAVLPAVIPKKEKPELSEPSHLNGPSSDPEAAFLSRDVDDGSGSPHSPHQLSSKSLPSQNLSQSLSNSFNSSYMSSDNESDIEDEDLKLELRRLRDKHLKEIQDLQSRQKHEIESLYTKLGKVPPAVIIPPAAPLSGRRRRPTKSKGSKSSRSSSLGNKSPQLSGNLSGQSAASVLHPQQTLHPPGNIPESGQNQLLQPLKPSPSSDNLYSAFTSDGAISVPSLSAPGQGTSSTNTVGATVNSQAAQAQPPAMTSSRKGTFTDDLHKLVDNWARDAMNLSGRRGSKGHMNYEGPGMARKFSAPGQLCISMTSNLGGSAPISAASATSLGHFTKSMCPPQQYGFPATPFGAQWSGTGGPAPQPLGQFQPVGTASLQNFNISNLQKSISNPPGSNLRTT
In another test the target is Wee1-like protein kinase (Homo sapiens, UniProt P30291). Nature of the test: Inhibition of Wee1 in human HeLa cells lysate at 2 uM pre incubated for 15 mins followed by ATP acyl phosphate probe addition and measured after 10 mins by LC-MS/MS analysis relative to control. In kind it is subcellular. The note with it: time 25.0 min.
Test [12] addresses Dual specificity mitogen-activated protein kinase kinase 4 (Homo sapiens, UniProt P45985). Nature of the test: Inhibition of MAP2K4 in human HeLa cells lysate pre incubated for 15 mins followed by ADP acyl phosphate probe addition and measured after 10 mins by LC-MS/MS analysis. In kind it is subcellular.
For a further test, the target named is RPS6KA1/RPS6KA2/RPS6KA3 (Homo sapiens, UniProt P51812+Q15349+Q15418). The experiment in a line: Inhibition of RSK1/2/3 in human HeLa cells lysate pre incubated for 15 mins followed by ATP acyl phosphate probe addition and measured after 10 mins by LC-MS/MS analysis. In kind it is subcellular.

Chain of Serine/threonine-protein kinase 24 (Q9Y6E0 whole entry, looked up, canonical isoform): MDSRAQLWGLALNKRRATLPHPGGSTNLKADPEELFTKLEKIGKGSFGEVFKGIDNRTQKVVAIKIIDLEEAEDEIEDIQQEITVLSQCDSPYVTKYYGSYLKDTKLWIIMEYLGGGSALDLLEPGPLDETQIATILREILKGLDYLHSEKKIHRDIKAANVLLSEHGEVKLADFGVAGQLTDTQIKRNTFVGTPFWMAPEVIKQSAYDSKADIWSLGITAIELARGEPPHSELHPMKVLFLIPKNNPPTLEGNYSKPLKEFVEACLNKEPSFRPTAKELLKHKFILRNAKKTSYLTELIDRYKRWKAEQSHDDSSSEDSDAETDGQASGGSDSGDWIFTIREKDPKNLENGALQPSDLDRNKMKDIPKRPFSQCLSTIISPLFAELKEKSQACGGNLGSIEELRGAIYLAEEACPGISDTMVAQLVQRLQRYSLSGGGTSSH
Chain of Serine/threonine-protein kinase 16 (O75716 whole entry): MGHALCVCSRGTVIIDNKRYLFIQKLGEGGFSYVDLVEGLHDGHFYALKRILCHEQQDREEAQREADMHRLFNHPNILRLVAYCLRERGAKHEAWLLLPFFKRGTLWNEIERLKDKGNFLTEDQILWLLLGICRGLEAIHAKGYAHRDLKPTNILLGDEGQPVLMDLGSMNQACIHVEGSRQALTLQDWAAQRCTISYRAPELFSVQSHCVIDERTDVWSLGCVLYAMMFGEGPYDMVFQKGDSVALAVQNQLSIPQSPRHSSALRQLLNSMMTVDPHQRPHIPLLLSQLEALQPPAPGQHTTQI

`CCOc1cc(N2CCC(O)CC2)ccc1Nc1ncc2c(n1)N(C)c1ccccc1C(=O)N2C`: the inhibition was 15.1% in test [1]; -8.9% in [4]; 14.8% in test [6]; 1.8% in test [7]; 12.1% in test [8]; -3.8% in test [9]. For the same molecule, the inhibition in [11] is -9.5%; against Wee1-like protein kinase it was -5.2%. For the same molecule, the IC50 in test [2] is > 50 µM; in test [3] it was > 50 µM; on Activated CDC42 kinase 1 it was 18 µM; in test [10], > 50 µM; in test [12], > 50 µM; at RPS6KA1/RPS6KA2/RPS6KA3 it was > 50 µM. Moreover, the result with Lewis lung carcinoma was Active. Besides, in test [5], the inhibition at 10 µM is -8.1%.
